ChEMBL document CHEMBL4334522, “Optimization Strategy of Novel Peptide-Based Michael Acceptors for the Treatment of Human African Trypanosomiasis” (J Med Chem, 2019)
Calls of active or inactive are those of the source. The calls are words filed in the database; no cut-off is given here.

What was measured:
Procathepsin L [1] = molecular target: T1, Procathepsin L (Homo sapiens, UniProt P07711); assay: Inhibition of human Cathepsin L assessed as second order rate constant obtained from ratio of Kinact to Ki using Cbz-Phe-Arg-AMC as substrate by fluorescence assay
Target sequence in this assay (P07711 114-333 limits assumed): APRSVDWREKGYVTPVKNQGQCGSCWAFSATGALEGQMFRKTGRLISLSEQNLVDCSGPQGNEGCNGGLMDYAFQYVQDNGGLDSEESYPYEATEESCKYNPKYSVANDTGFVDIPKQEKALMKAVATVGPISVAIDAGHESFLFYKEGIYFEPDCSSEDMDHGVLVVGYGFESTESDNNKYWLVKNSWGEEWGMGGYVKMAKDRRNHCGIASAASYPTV

Procathepsin L [2] = molecular target: T1, Procathepsin L; assay: Inhibition of human Cathepsin L assessed as inhibition constant using Cbz-Phe-Arg-AMC as substrate by fluorescence assay
Target sequence in this assay (P07711 whole entry): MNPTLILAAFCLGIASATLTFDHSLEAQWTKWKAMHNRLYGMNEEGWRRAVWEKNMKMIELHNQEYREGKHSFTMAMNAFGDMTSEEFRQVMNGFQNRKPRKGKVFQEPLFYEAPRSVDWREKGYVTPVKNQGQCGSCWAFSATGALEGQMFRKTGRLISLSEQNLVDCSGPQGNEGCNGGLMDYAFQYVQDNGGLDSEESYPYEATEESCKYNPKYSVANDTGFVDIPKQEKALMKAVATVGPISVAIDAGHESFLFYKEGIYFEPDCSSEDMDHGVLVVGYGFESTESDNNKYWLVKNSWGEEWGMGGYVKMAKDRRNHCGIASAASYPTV

Rhodesain = Rhodesain (Trypanosoma brucei rhodesiense, UniProt Q95PM0); assay: Inhibition of Trypanosoma brucei rhodesiense rhodesain expressed in Pichia pastoris assessed as inhibition constant measured for 30 mins using Cbz-Phe-Arg-AMC as substrate by fluorescence assay
Method in brief: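 Recombinant rhodesain, continuous fluorimetric assay with Cbz-Phe-Arg-AMC at 10 µM, ex 380/em 460 nm, read 30 min at room temperature. Buffer: 50 mM sodium acetate pH 5.5, 5 mM EDTA, 200 mM NaCl, 0.005% Brij 35; enzyme buffer has 5 mM DTT. Seven inhibitor concentrations. kobs from progress-curve fits, hyperbolic fit gives Kiapp, corrected with Km 0.9 µM to Ki. Two independent assays in duplicate.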

[3] = molecular target: Rhodesain (Trypanosoma brucei rhodesiense) (UniProt Q95PM0); assay: Inhibition of Trypanosoma brucei rhodesiense rhodesain expressed in Pichia pastoris assessed as first-order rate constant measured for 30 mins using Cbz-Phe-Arg-AMC as substrate by fluorescence assay
Method in brief: (§1)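 Continuous rhodesain assay using 7 inhibitor concentrations spanning minimal to full inhibition, with 10 µM Cbz-Phe-Arg-AMC. Buffer: 50 mM sodium acetate pH 5.5, 5 mM EDTA, 200 mM NaCl, 0.005% Brij 35; enzyme buffer had 5 mM DTT instead. Read at room temperature for 30 min, ex 380/em 460 nm. kobs came from fitting progress curves to F = A(1−exp(−kobs·t)) + B. Fitting kobs against [I] hyperbolically gave kinac and Kiapp. Kiapp was corrected by (1+[S]/Km) with Km 0.9 µM, and k2nd = kinac/Ki. Each assay was run twice in duplicate.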

[4] = molecular target: Rhodesain (Trypanosoma brucei rhodesiense) (UniProt Q95PM0); assay: Inhibition of Trypanosoma brucei rhodesiense rhodesain expressed in Pichia pastoris at 50 uM measured for 30 mins using Cbz-Phe-Arg-AMC as substrate by fluorescence assay relative to control
Method in brief: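 Recombinant rhodesain screened with inhibitor at 50 µM against an equivalent DMSO negative control. AMC release from 10 µM Cbz-Phe-Arg-AMC was followed continuously for 30 min.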

[5] = molecular target: Rhodesain (Trypanosoma brucei rhodesiense) (UniProt Q95PM0); assay: Inhibition of Trypanosoma brucei rhodesiense rhodesain expressed in Pichia pastoris assessed as second order rate constant obtained from ratio of Kinact to Ki measured for 30 mins using Cbz-Phe-Arg-AMC as substrate by fluorescence assay; method in brief: as §1
Procathepsin L [6] = molecular target: T1, Procathepsin L; assay: Inhibition of human Cathepsin L assessed as first-order rate constant using Cbz-Phe-Arg-AMC as substrate by fluorescence assay
Target sequence in this assay (P07711 114-333 limits assumed): as the sequence (P07711 114-333 limits assumed) above

[7] = system: Trypanosoma brucei brucei; assay: Antitrypanosomal activity against blood stage form of Trypanosoma brucei brucei 449 incubated for 24 hrs by ATPlite assay; type: functional, organism-based; conditions: Trypanosoma brucei, 449, 24 h
Method in brief: (§2)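 Bloodstream-form T. b. brucei 449 (Lister 427 descendant) cultured in HMI-9 with 10% FCS, penicillin/streptomycin and 0.2 µg/mL phleomycin at 37°C, 5% CO2. Cells seeded at 2500 cells/mL. Compounds from 5 mM stocks were serially diluted 1:2 to give 16.7 µM to 32.5 nM final. Controls: 0.3% DMSO (negative) and 10% DMSO (positive). Incubated 24 h or 48 h, in two separate triplicates. Viability read by ATPlite luminescence; EC50 taken from dose-response curves.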

[8] = system: Trypanosoma brucei brucei; assay: Antitrypanosomal activity against blood stage form of Trypanosoma brucei brucei 449 incubated for 48 hrs by ATPlite assay; type: functional, organism-based; conditions: Trypanosoma brucei, 449, 48 h; method in brief: as §2
[9] = molecular target: Rhodesain (Trypanosoma brucei rhodesiense) (UniProt Q95PM0); assay: Irreversible inhibition of Trypanosoma brucei rhodesiense rhodesain expressed in Pichia pastoris at 0.005 to 0.5 nM measured for 30 mins using Cbz-Phe-Arg-AMC as substrate by fluorescence assay; method in brief: as §1

Chain of Rhodesain (Trypanosoma brucei rhodesiense) (Q95PM0 1-450): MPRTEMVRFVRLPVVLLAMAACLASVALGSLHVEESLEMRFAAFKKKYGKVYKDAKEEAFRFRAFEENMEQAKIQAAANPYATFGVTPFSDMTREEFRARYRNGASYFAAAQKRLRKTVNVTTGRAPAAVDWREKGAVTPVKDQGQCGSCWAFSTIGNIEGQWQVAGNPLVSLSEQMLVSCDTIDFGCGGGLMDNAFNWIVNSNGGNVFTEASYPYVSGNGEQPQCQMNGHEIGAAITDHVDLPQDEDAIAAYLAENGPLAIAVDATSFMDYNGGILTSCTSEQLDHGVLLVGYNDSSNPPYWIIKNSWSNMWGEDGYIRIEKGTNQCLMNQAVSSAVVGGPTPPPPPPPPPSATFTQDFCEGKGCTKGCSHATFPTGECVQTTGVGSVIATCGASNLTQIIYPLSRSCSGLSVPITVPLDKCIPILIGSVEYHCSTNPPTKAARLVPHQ
Chain of Rhodesain (Q95PM0 whole entry): as the sequence (Q95PM0 1-450) above

Row | Structure (SMILES) | K (Procathepsin L [1]) | Ki (Procathepsin L [2]) | Ki (Rhodesain) | Kinact [3] | inhibition [4] | K [5] | Kinact (Procathepsin L [6]) | EC50 [7] | EC50 [8] | inhibition [9]
1 | CC(=O)/C=C/[C@H](CCc1ccccc1)NC(=O)[C@H](Cc1ccccc1)NC(=O)c1ccc2c(c1)OCCO2 | 102 ×10³ /M/min | 78.2 nM | 0.74 nM | 0.0043 min⁻¹ | 85 to 100% | 7200 ×10³ /M/min | 0.0076 min⁻¹ |  |  | 
2 | CC(=O)/C=C/[C@H](CCc1ccccc1)NC(=O)[C@H](Cc1ccccc1)NC(=O)c1ccc(F)cc1F | 52 ×10³ /M/min | 35 nM | 0.0006 nM | 7e-05 min⁻¹ | 85 to 100% | 107000 ×10³ /M/min | 0.0015 min⁻¹ | 740 nM | 670 nM | 
3 | CC(=O)/C=C/[C@H](CCc1ccccc1)NC(=O)[C@H](Cc1ccccc1)NC(=O)c1ccc2c(c1)OCO2 | 157 ×10³ /M/min | 10.2 nM | 0.034 nM | 0.0005 min⁻¹ | 85 to 100% | 15300 ×10³ /M/min | 0.0016 min⁻¹ | 5000 nM | 3700 nM | 
4 | CC(=O)/C=C/[C@H](CCc1ccccc1)NC(=O)[C@H](Cc1ccccc1)NC(=O)c1ccccc1F | 313 ×10³ /M/min | 5.3 nM | 0.003 nM | 0.0006 min⁻¹ | 85 to 100% | 230000 ×10³ /M/min | 0.0011 min⁻¹ |  |  | 
5 | CC(=O)/C=C/[C@H](CCc1ccccc1)NC(=O)[C@H](Cc1ccccc1)NC(=O)c1cc(F)cc(F)c1 | 156 ×10³ /M/min | 14.8 nM | 0.015 nM | 0.0016 min⁻¹ | 85 to 100% | 113000 ×10³ /M/min | 0.0022 min⁻¹ | 4000 nM | 3400 nM | 
6 | CC(=O)/C=C/[C@H](CCc1ccccc1)NC(=O)[C@H](Cc1ccccc1)NC(=O)N1CCOCC1 | 23 ×10³ /M/min | 175 nM | 3.1 nM | 0.00049 min⁻¹ | 85 to 100% | 157 ×10³ /M/min | 0.0039 min⁻¹ |  |  | 
7 | CC(=O)/C=C/[C@H](CCc1ccccc1)NC(=O)[C@H](Cc1ccccc1)NC(=O)c1c(F)cccc1F | 8.9 ×10³ /M/min | 230 nM | 0.0076 nM | 0.0012 min⁻¹ | 85 to 100% | 151000 ×10³ /M/min | 0.002 min⁻¹ |  |  | 
8 | CC(=O)/C=C/[C@H](CCc1ccccc1)NC(=O)[C@H](Cc1ccccc1)NC(=O)Cc1ccc2c(c1)OCO2 | 59 ×10³ /M/min | 90.3 nM | 2.1 nM | 0.00085 min⁻¹ | 85 to 100% | 435 ×10³ /M/min | 0.0053 min⁻¹ |  |  | 
9 | CC(=O)/C=C/[C@H](CCc1ccccc1)NC(=O)[C@H](Cc1ccccc1)NC(=O)N1CCN(C)CC1 | 31 ×10³ /M/min | 158 nM | 1.8 nM | 0.00042 min⁻¹ | 85 to 100% | 266 ×10³ /M/min | 0.0047 min⁻¹ |  |  | 
10 | CCC(=O)/C=C/[C@H](CCc1ccccc1)NC(=O)[C@H](Cc1ccccc1)NC(=O)OCc1ccccc1 | 67 ×10³ /M/min | 108 nM | 0.5 nM | 0.00082 min⁻¹ | 85 to 100% | 1800 ×10³ /M/min | 0.0071 min⁻¹ |  |  | 
11 | CC(=O)/C=C/[C@H](CCc1ccccc1)NC(=O)[C@H](CCc1ccccc1)NC(=O)OCc1ccccc1 | 12 ×10³ /M/min | 453 nM | 5.54 nM | 0.00072 min⁻¹ | 85 to 100% | 137 ×10³ /M/min | 0.0056 min⁻¹ | 550 nM | 440 nM | 
12 | CC(=O)/C=C/[C@H](CCc1ccccc1)NC(=O)[C@H](Cc1ccccc1)NC(=O)c1ccc(F)cc1 | 1230 ×10³ /M/min | 1.5 nM | 0.0011 nM | 0.0009 min⁻¹ | 85 to 100% | 881000 ×10³ /M/min | 0.0018 min⁻¹ | 5100 nM | 3600 nM | Active
13 | CC(=O)/C=C/[C@H](CCc1ccccc1)NC(=O)[C@H](Cc1ccccc1)NC(=O)c1ccc(C(F)(F)F)cc1 | 380 ×10³ /M/min | 4.1 nM | 0.0044 nM | 0.00075 min⁻¹ | 85 to 100% | 175000 ×10³ /M/min | 0.0015 min⁻¹ |  |  | 
14 | CC(=O)/C=C/[C@H](CCc1ccccc1)NC(=O)[C@H](Cc1ccccc1)NC(=O)c1cccc(F)c1 | 41 ×10³ /M/min | 47 nM | 0.023 nM | 0.0032 min⁻¹ | 85 to 100% | 149000 ×10³ /M/min | 0.0019 min⁻¹ |  |  | 
15 | CC(=O)/C=C/[C@H](CCc1ccccc1)NC(=O)[C@H](Cc1ccccc1)NC(=O)c1ccc(Cl)cc1 | 3030 ×10³ /M/min | 0.6 nM | 0.029 nM | 0.0008 min⁻¹ | 85 to 100% | 29300 ×10³ /M/min | 0.0018 min⁻¹ | 4800 nM | 3200 nM | 
